Reference: ChEMBL document CHEMBL1158348, “Aroylpropionic acid based 2,5-disubstituted-1,3,4-oxadiazoles: synthesis and their anti-inflammatory and analgesic activities” (Eur J Med Chem, 2009)

What was measured:
Rattus norvegicus [1] = assay: Antiinflammatory activity in po dosed Wistar rat assessed as inhibition of carrageenan-induced paw odema at dose equivalent to 20 mg/kg of ibuprofen pretreated 30 mins pre-carrageenan challenge measured after 2 hrs; assay type: functional
Method in brief: (§1)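 Rats 150–200 g, groups of six. Drug given orally as a suspension in 0.5% w/v aqueous sodium CMC; control group untreated. 30 min later, 0.1 mL of 1% carrageenan injected sub-plantar into the left hind paw. Paw volume measured by plethysmometer before treatment (V0) and at intervals (Vt). Inhibition computed from (Vt−V0) of treated vs control. Values are mean ± S.E.M.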

Rattus norvegicus [2] = assay: Antiinflammatory activity in po dosed Wistar rat assessed as inhibition of carrageenan-induced paw odema at dose equivalent to 20 mg/kg of ibuprofen pretreated 30 mins pre-carrageenan challenge measured after 3 hrs; assay type: functional; method in brief: as §1
Mus musculus [3] = assay: Analgesic activity in po dosed Swiss albino mouse assessed as inhibition of acetic acid-induced writhing response at dose equivalent to 20 mg/kg of ibuprofen pretreated 3 hrs before acetic acid challenge; assay type: functional; parameters: scale not given: the % may be the effect or the level left
Method in brief: (§2)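 Mice 25–30 g of either sex, groups of six. Drug given orally as a suspension in 0.5% w/v aqueous sodium CMC, 3 h before 1% v/v acetic acid i.p. at 1 mL per 100 g body weight. Writhings counted over 10 min. Protection (%) = 100 − (test/control writhings × 100). Values are mean ± S.E.M., with ANOVA then t-test.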

Rattus norvegicus [4] = assay: Gastrointestinal toxicity in po dosed Wistar rat assessed ulcer index at dose equivalent to 60 mg/kg of ibuprofen after 17 hrs; assay type: organism-based; parameters: dose 60 mg/kg, route oral; conditions: in vivo
Method in brief: (§3)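 Wistar rats (150–200 g), groups of six, fasted 8 h, then given a single oral dose (60 mg kg-1 ibuprofen or molar equivalent of test compound; control received vehicle only). Sacrificed 17 h later with food and water available. Gastric mucosa examined under 4× binocular magnifier, scored 0–4 by lesion/ulcer number and size. Severity index = treated group mean score minus control mean score.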

Gastric mucosa [5] = assay: Inhibition of lipid peroxidation assessed as malondialdehyde level per 100 mg of gastric mucosa isolated from po dosed Wistar rat treated dose equivalent to 60 mg/kg equivalent to ibuprofen by UV spectrophotometry; assay type: functional
Method in brief: (§4)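 Rats 150–200 g, groups of six, fasted 8 h, then given a single oral dose and killed 17 h later with food and water available. Gastric mucosa scraped, 100 mg homogenised in ice-cold 1.15% KCl. SDS, pH 3.5 acetate buffer and 0.8% TBA added, heated at 95 °C for 60 min. Extracted with n-butanol/pyridine 15:1, A532 read; MDA in nmol/100 mg tissue.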

Rattus norvegicus [6] = assay: Antiinflammatory activity in Wistar rat assessed as inhibition of carrageenan-induced paw odema at 20 mg/kg, po pretreated 30 mins pre-carrageenan challenge measured after 2 hrs; assay type: functional; method in brief: as §1
Rattus norvegicus [7] = assay: Antiinflammatory activity in Wistar rat assessed as inhibition of carrageenan-induced paw odema at 20 mg/kg, po pretreated 30 mins pre-carrageenan challenge measured after 3 hrs; assay type: functional; method in brief: as §1
Rattus norvegicus [8] = assay: Antiinflammatory activity in Wistar rat assessed as inhibition of carrageenan-induced paw odema at 20 mg/kg, po pretreated 30 mins pre-carrageenan challenge measured after 4 hrs; assay type: functional; method in brief: as §1
Rattus norvegicus [9] = assay: Antiinflammatory activity in Wistar rat assessed as inhibition of carrageenan-induced paw odema at 20 mg/kg, po pretreated 30 mins pre-carrageenan challenge measured after 8 hrs; assay type: functional; method in brief: as §1
Mus musculus [10] = assay: Analgesic activity in Swiss albino mouse assessed as inhibition of acetic acid-induced writhing response at 20 mg/kg, po pretreated 3 hrs before acetic acid challenge; assay type: functional; parameters: scale not given: the % may be the effect or the level left; method in brief: as §2
Rattus norvegicus [11] = assay: Gastrointestinal toxicity in Wistar rat assessed ulcer index at 60 mg/kg, po after 17 hrs; assay type: organism-based; parameters: dose 60 mg/kg, route oral; conditions: in vivo; method in brief: as §3
Gastric mucosa [12] = assay: Inhibition of lipid peroxidation assessed as malondialdehyde level per 100 mg of gastric mucosa isolated from Wistar rat treated 60 mg/kg, po by UV spectrophotometry; assay type: functional; method in brief: as §4

Structure (SMILES): Cc1ccc(C(=O)CCc2nnc(-c3ccc(Cl)cc3)o2)cc1
- inhibition in vivo (Rattus norvegicus [1]): 62.7%
- inhibition in vivo (Rattus norvegicus [2]): 81.5%
- Activity (Mus musculus [3]): 58.89%
- UI (Rattus norvegicus [4]): 0.98
- Activity (Gastric mucosa [5]): 4.25 nmol

Structure (SMILES): Cc1ccc(C(=O)CCc2nnc(-c3ccc([N+](=O)[O-])cc3)o2)cc1
- inhibition in vivo (Rattus norvegicus [1]): 52%
- inhibition in vivo (Rattus norvegicus [2]): 60.5%
- Activity (Mus musculus [3]): 53.43%
- UI (Rattus norvegicus [4]): 0.95
- Activity (Gastric mucosa [5]): 3.95 nmol

Structure (SMILES): Cc1ccc(C(=O)CCc2nnc(COc3ccccc3)o2)cc1
- inhibition in vivo (Rattus norvegicus [1]): 25.3%
- inhibition in vivo (Rattus norvegicus [2]): 42%

Structure (SMILES): Cc1ccc(C(=O)CCc2nnc(Cc3ccccc3)o2)c(C)c1
- inhibition in vivo (Rattus norvegicus [1]): 25.3%
- inhibition in vivo (Rattus norvegicus [2]): 50%

Structure (SMILES): O=C(CCc1nnc(-c2ccccc2Cl)o1)c1ccccc1
- inhibition in vivo (Rattus norvegicus [1]): 26.9%
- inhibition in vivo (Rattus norvegicus [2]): 35.8%

Structure (SMILES): O=C(CCc1nnc(-c2ccc([N+](=O)[O-])cc2)o1)c1ccccc1
- inhibition in vivo (Rattus norvegicus [1]): 40.9%
- inhibition in vivo (Rattus norvegicus [2]): 62.7%
- Activity (Mus musculus [3]): 58.2%
- UI (Rattus norvegicus [4]): 0.98
- Activity (Gastric mucosa [5]): 4.95 nmol

Structure (SMILES): COc1ccc(-c2nnc(CCC(=O)c3ccc(C)cc3C)o2)cc1
- inhibition in vivo (Rattus norvegicus [1]): 62.7%
- inhibition in vivo (Rattus norvegicus [2]): 88.9%
- Activity (Mus musculus [3]): 66.25%
- UI (Rattus norvegicus [4]): 0.65
- Activity (Gastric mucosa [5]): 3.79 nmol

Structure (SMILES): Cc1ccc(C(=O)CCc2nnc(Cc3ccccc3)o2)cc1
- inhibition in vivo (Rattus norvegicus [1]): 24.7%
- inhibition in vivo (Rattus norvegicus [2]): 51.9%

Structure (SMILES): Cc1ccc(C(=O)CCc2nnc(-c3ccccc3Cl)o2)cc1
- inhibition in vivo (Rattus norvegicus [1]): 36.2%
- inhibition in vivo (Rattus norvegicus [2]): 57.3%

Structure (SMILES): Cc1ccc(C(=O)CCc2nnc(COc3ccccc3)o2)c(C)c1
- inhibition in vivo (Rattus norvegicus [1]): 27.6%
- inhibition in vivo (Rattus norvegicus [2]): 45.7%

Structure (SMILES): Cc1ccc(C(=O)CCc2nnc(-c3ccc([N+](=O)[O-])cc3)o2)c(C)c1
- inhibition in vivo (Rattus norvegicus [1]): 40%
- inhibition in vivo (Rattus norvegicus [2]): 69.1%
- Activity (Mus musculus [3]): 47.2%
- UI (Rattus norvegicus [4]): 0.87
- Activity (Gastric mucosa [5]): 4.42 nmol

Structure (SMILES): Cc1ccc(C(=O)CCc2nnc(-c3ccccc3)o2)c(C)c1
- inhibition in vivo (Rattus norvegicus [1]): 36%
- inhibition in vivo (Rattus norvegicus [2]): 58%

Structure (SMILES): O=C(CCc1nnc(COc2ccc3ccccc3c2)o1)c1ccccc1
- inhibition in vivo (Rattus norvegicus [1]): 29.8%
- inhibition in vivo (Rattus norvegicus [2]): 51%

Structure (SMILES): Cc1ccc(C(=O)CCc2nnc(-c3ccccc3Cl)o2)c(C)c1
- inhibition in vivo (Rattus norvegicus [1]): 33.5%
- inhibition in vivo (Rattus norvegicus [2]): 60.5%
- Activity (Mus musculus [3]): 56.8%
- UI (Rattus norvegicus [4]): 0.89
- Activity (Gastric mucosa [5]): 4.15 nmol

Structure (SMILES): COc1ccc(-c2nnc(CCC(=O)c3ccc(C)cc3)o2)cc1OC
- inhibition in vivo (Rattus norvegicus [1]): 53.3%
- inhibition in vivo (Rattus norvegicus [2]): 72.6%
- Activity (Mus musculus [3]): 62.39%
- UI (Rattus norvegicus [4]): 0.87
- Activity (Gastric mucosa [5]): 3.85 nmol

Structure (SMILES): COc1ccc(-c2nnc(CCC(=O)c3ccc(C)cc3C)o2)cc1OC
- inhibition in vivo (Rattus norvegicus [1]): 58.7%
- inhibition in vivo (Rattus norvegicus [2]): 75.3%
- Activity (Mus musculus [3]): 56.1%
- UI (Rattus norvegicus [4]): 1.12
- Activity (Gastric mucosa [5]): 5.12 nmol

Structure (SMILES): Cc1ccc(C(=O)CCc2nnc(COc3cccc4ccccc34)o2)cc1
- inhibition in vivo (Rattus norvegicus [1]): 24%
- inhibition in vivo (Rattus norvegicus [2]): 37%

Structure (SMILES): COc1ccc(-c2nnc(CCC(=O)c3ccc(C)cc3)o2)cc1
- inhibition in vivo (Rattus norvegicus [1]): 69.3%
- inhibition in vivo (Rattus norvegicus [2]): 89.5%
- Activity (Mus musculus [3]): 69.8%
- UI (Rattus norvegicus [4]): 0.7
- Activity (Gastric mucosa [5]): 3.15 nmol

Structure (SMILES): O=C(CCc1nnc(-c2ccccc2)o1)c1ccccc1
- inhibition in vivo (Rattus norvegicus [1]): 18.7%
- inhibition in vivo (Rattus norvegicus [2]): 29.4%

Structure (SMILES): O=C(CCc1nnc(-c2ccc(Cl)cc2)o1)c1ccccc1
- inhibition in vivo (Rattus norvegicus [1]): 42%
- inhibition in vivo (Rattus norvegicus [2]): 81.5%
- Activity (Mus musculus [3]): 63%
- UI (Rattus norvegicus [4]): 1.12
- Activity (Gastric mucosa [5]): 5.32 nmol

Structure (SMILES): Cc1ccc(C(=O)CCc2nnc(COc3ccc4ccccc4c3)o2)cc1
- inhibition in vivo (Rattus norvegicus [1]): 24.7%
- inhibition in vivo (Rattus norvegicus [2]): 49.4%

Structure (SMILES): Cc1ccc(C(=O)CCc2nnc(-c3ccc(Cl)cc3)o2)c(C)c1
- inhibition in vivo (Rattus norvegicus [1]): 53.3%
- inhibition in vivo (Rattus norvegicus [2]): 72.6%
- Activity (Mus musculus [3]): 60.42%
- UI (Rattus norvegicus [4]): 0.71
- Activity (Gastric mucosa [5]): 3.26 nmol

Structure (SMILES): Cc1ccc(C(=O)CCc2nnc(-c3ccccc3)o2)cc1
- inhibition in vivo (Rattus norvegicus [1]): 33.3%
- inhibition in vivo (Rattus norvegicus [2]): 49.3%

Structure (SMILES): CC(C)Cc1ccc(C(C)C(=O)O)cc1 (stereo unspecified) [IBUPROFEN]
- inhibition in vivo at 20 mg/kg (Rattus norvegicus [6]): 80.9%
- inhibition in vivo at 20 mg/kg (Rattus norvegicus [7]): 90.1%
- inhibition in vivo at 20 mg/kg (Rattus norvegicus [8]): 65.5%
- inhibition in vivo at 20 mg/kg (Rattus norvegicus [9]): 46.7%
- Activity (Mus musculus [10]): 72.5%
- UI (Rattus norvegicus [11]): 1.95
- Activity (Gastric mucosa [12]): 7.51 nmol
